Data from ChEMBL document CHEMBL3272242, “Sulfamylurea hypoglycemic agents. 6. High-potency derivatives” (J Med Chem, 1976).
The source made the active and inactive calls. The calls are words filed in the database; no cut-off is given here.

Legend:
Rattus norvegicus [1] = assay: Hypoglycemic activity in 18 to 24 hrs-fasted rat assessed as reduction in blood glucose at 15 mg/kg, ip measured after 1 hr relative to saline-treated control; type: functional; parameters: scale not given: the % may be the effect or the level left; conditions: route intraperitoneal
In short: (§1)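 Unanesthetized male Charles River rats (200–250 g), fasted 18–24 h, in groups of five or six. Single ip dose. Tail-vein blood drawn before dosing and 1 h after. Glucose measured by ferricyanide reduction micromethod on an autoanalyzer. Value is the percent fall in blood glucose at 1 h versus a saline-treated control group. Significance levels are p < 0.05, 0.01 and 0.001.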

Rattus norvegicus [2] = assay: Hypoglycemic activity in 18 to 24 hrs-fasted rat assessed as reduction in blood glucose at 5 mg/kg, ip measured after 1 hr relative to saline-treated control; type: functional; parameters: scale not given: the % may be the effect or the level left; conditions: route intraperitoneal; in short: as §1
Rattus norvegicus [3] = assay: Hypoglycemic activity in 18 to 24 hrs-fasted rat assessed as reduction in blood glucose at 25 mg/kg, ip measured after 1 hr relative to saline-treated control; type: functional; parameters: scale not given: the % may be the effect or the level left; conditions: route intraperitoneal; in short: as §1
Rattus norvegicus [4] = assay: Hypoglycemic activity in 18 to 24 hrs-fasted rat assessed as reduction in blood glucose at 1 mg/kg, ip measured after 1 hr relative to saline-treated control; type: functional; parameters: scale not given: the % may be the effect or the level left; conditions: route intraperitoneal; in short: as §1
Homo sapiens = species: Homo sapiens; assay: Toxicity in maturity-onset diabetic patient; type: organism-based; conditions: in vivo
Rattus norvegicus [5] = assay: Hypoglycemic activity in 18 to 24 hrs-fasted rat assessed as reduction in blood glucose at 0.5 mg/kg, ip measured after 1 hr relative to saline-treated control; type: functional, organism-based; parameters: dose 0.5 mg/kg; in short: as §1
Rattus norvegicus [6] = assay: Hypoglycemic activity in 18 to 24 hrs-fasted rat assessed as reduction in blood glucose at 50 mg/kg, ip measured after 1 hr relative to saline-treated control; type: functional; parameters: scale not given: the % may be the effect or the level left; conditions: route intraperitoneal; in short: as §1
Rattus norvegicus [7] = assay: Hypoglycemic activity in 18 to 24 hrs-fasted rat assessed as reduction in blood glucose at 100 mg/kg, ip measured after 1 hr relative to saline-treated control; type: functional; parameters: scale not given: the % may be the effect or the level left; conditions: route intraperitoneal; in short: as §1

Question: For `CSc1ccc(C(F)(F)F)cc1C(=O)NCCC1CCN(S(=O)(=O)NC(=O)NC2CCCCC2)CC1`, which Activity (Rattus norvegicus [1]) is on record?
Answer: 24%

Question: For `COc1ccc(C(=O)NCCC2CCN(S(=O)(=O)NC(=O)NC[C@@H]3C[C@@H]4C=C[C@@H]3C4)CC2)cn1` (relative stereo), which Activity (Rattus norvegicus [2]) is on record?
Answer: 11%

Question: And the Activity (Rattus norvegicus [1])?
Answer: 32%

Question: Which results are given for `O=C(NC[C@@H]1C[C@@H]2CC[C@@H]1O2)NS(=O)(=O)N1CCC(CCNC(=O)c2cccc3c2OCCO3)CC1` (relative stereo)?
Answer: Activity (Rattus norvegicus [2]): 15%; Activity (Rattus norvegicus [1]): 13%

Question: What does the source list for `CCCNC(=O)NS(=O)(=O)N1CCC(CCNC(=O)c2cc(Cl)ccc2OC)CC1`?
Answer: Activity (Rattus norvegicus [2]): 11%; Activity (Rattus norvegicus [3]): 41%; Activity (Rattus norvegicus [4]): 24%

Question: What does the source list for `O=C(NC1CCCCC1)NS(=O)(=O)N1CCC(CCNC(=O)c2cccc3cccnc23)CC1`?
Answer: Activity (Rattus norvegicus [2]): 37%; Activity (Rattus norvegicus [4]): 29%

Question: `O=C(NC[C@@H]1C[C@@H]2C=C[C@@H]1C2)NS(=O)(=O)N1CCC(CCNC(=O)c2cnsc2)CC1` (relative stereo) was tested. Which Activity (Rattus norvegicus [1]) did it give?
Answer: 14%

Question: How did the Activity (Rattus norvegicus [2]) turn out when `Cn1cc(C(=O)NCCC2CCN(S(=O)(=O)NC(=O)NC[C@@H]3C[C@@H]4C=C[C@@H]3C4)CC2)c(=O)n(C)c1=O` (relative stereo) was run?
Answer: 23%

Question: What about the Activity (Rattus norvegicus [4]) of the same compound?
Answer: 12%

Question: And the Activity (Rattus norvegicus [1])?
Answer: 32%

Question: Which Activity (Rattus norvegicus [2]) does the source give for `COc1ncccc1C(=O)NCCC1CCN(S(=O)(=O)NC(=O)NC[C@@H]2C[C@@H]3C=C[C@@H]2C3)CC1` (relative stereo) here?
Answer: 32%

Question: What about the Activity (Rattus norvegicus [4]) of the same compound?
Answer: 25%

Question: And the Activity (Homo sapiens)?
Answer: Non-toxic

Question: Which results are given for `COc1ccc(Cl)cc1C(=O)NCCC1CCN(S(=O)(=O)NC(=O)NC2CCCCC2)CC1`?
Answer: Activity (Rattus norvegicus [2]): 25%; Activity (Rattus norvegicus [4]): 39%

Question: How did the Activity (Rattus norvegicus [2]) turn out when `O=C(NC1CCCCC1)NS(=O)(=O)N1CCC(CCNC(=O)c2cccc3c2OCCO3)CC1` was run?
Answer: 34%

Question: And the Activity (Rattus norvegicus [1])?
Answer: 42%

Question: For `COc1ncccc1C(=O)NCCC1CCN(S(=O)(=O)NC(=O)NC23CC4CC(CC(C4)C2)C3)CC1`, which Activity (Rattus norvegicus [2]) is on record?
Answer: 25%

Question: What about the Activity (Rattus norvegicus [4]) of the same compound?
Answer: 12%

Question: For `CCCNC(=O)NS(=O)(=O)N1CCC(CCNC(=O)c2cccc3c2OCCO3)CC1`, which Activity (Rattus norvegicus [1]) is on record?
Answer: 25%

Question: `O=C(NC1CCCCC1)NS(=O)(=O)N1CCC(CCNC(=O)c2ccc3c(c2)OCO3)CC1` was tested. Which Activity (Rattus norvegicus [1]) did it give?
Answer: 17%

Question: Which results are given for `Cc1ncsc1C(=O)NCCC1CCN(S(=O)(=O)NC(=O)NC[C@@H]2C[C@@H]3C=C[C@@H]2C3)CC1` (relative stereo)?
Answer: Activity (Rattus norvegicus [2]): 11%; Activity (Rattus norvegicus [1]): 25%

Question: Which results are given for `COc1ccc(Cl)cc1C(=O)NCCC1CCN(S(=O)(=O)NC(=O)NC[C@@H]2C[C@@H]3C=C[C@@H]2C3)CC1` (relative stereo)?
Answer: Activity (Rattus norvegicus [2]): 37%; Activity (Rattus norvegicus [4]): 27%

Question: For `O.O=C(NC[C@@H]1C[C@@H]2C=C[C@@H]1C2)NS(=O)(=O)N1CCC(CCNC(=O)c2cc(Cl)cc3cccnc23)CC1` (relative stereo), which Activity (Rattus norvegicus [2]) is on record?
Answer: 35%

Question: And the Activity (Rattus norvegicus [4])?
Answer: 16%

Question: And the Activity (Rattus norvegicus [5])?
Answer: inactive

Question: `COc1ncccc1C(=O)NCCC1CCN(S(=O)(=O)NC(=O)NC2CCCCC2)CC1` was tested. Which Activity (Rattus norvegicus [2]) did it give?
Answer: 33%

Question: And the Activity (Rattus norvegicus [4])?
Answer: 22%

Question: What about the Activity (Rattus norvegicus [1]) of the same compound?
Answer: 35%

Question: Which results are given for `CCCNC(=O)NS(=O)(=O)c1ccc(Cl)cc1` [CHLORPROPAMIDE]?
Answer: Activity (Rattus norvegicus [2]): 10%; Activity (Rattus norvegicus [6]): 46%; Activity (Rattus norvegicus [1]): 18%

Question: `O.O=C(NC1CCCCC1)NS(=O)(=O)N1CCC(CCNC(=O)c2cc(Cl)cc3cccnc23)CC1` was tested. Which Activity (Rattus norvegicus [2]) did it give?
Answer: 52%

Question: And the Activity (Rattus norvegicus [4])?
Answer: 17%

Question: What about the Activity (Rattus norvegicus [5]) of the same compound?
Answer: inactive

Question: How did the Activity (Rattus norvegicus [1]) turn out when `O=C(NC[C@@H]1C[C@@H]2C=C[C@@H]1C2)NS(=O)(=O)N1CCC(CCNC(=O)c2cnccc2Cl)CC1` (relative stereo) was run?
Answer: 12%

Question: `O=C(NC1CCCCC1)NS(=O)(=O)N1CCCCC1` was tested. Which Activity (Rattus norvegicus [1]) did it give?
Answer: 19%

Question: What about the Activity (Rattus norvegicus [7]) of the same compound?
Answer: 34%

Question: Which results are given for `O=C(NC[C@@H]1C[C@@H]2C=C[C@@H]1C2)NS(=O)(=O)N1CCC(CCNC(=O)c2cc(Cl)ccn2)CC1` (relative stereo)?
Answer: Activity (Rattus norvegicus [2]): 32%; Activity (Rattus norvegicus [4]): 16%; Activity (Rattus norvegicus [1]): 46%

Question: How did the Activity (Rattus norvegicus [1]) turn out when `O=C(NC[C@@H]1C[C@@H]2C=C[C@@H]1C2)NS(=O)(=O)N1CCC(CCNC(=O)c2cscn2)CC1` (relative stereo) was run?
Answer: 37%

Question: For `Cn1cc(C(=O)NCCC2CCN(S(=O)(=O)NC(=O)NC3CCCCC3)CC2)c(=O)n(C)c1=O`, which Activity (Rattus norvegicus [1]) is on record?
Answer: 15%

Question: Which Activity (Rattus norvegicus [2]) does the source give for `O.O=C(NC[C@@H]1C[C@@H]2C=C[C@@H]1C2)NS(=O)(=O)N1CCC(CCNC(=O)c2nc3ccccc3s2)CC1` (relative stereo) here?
Answer: 24%

Question: And the Activity (Rattus norvegicus [4])?
Answer: 14%

Question: And the Activity (Rattus norvegicus [1])?
Answer: 34%

Question: For `COc1ncccc1C(=O)NCCC1CCN(S(=O)(=O)NC(=O)NC[C@H]2C[C@@H]3CC[C@@H]2O3)CC1` (relative stereo), which Activity (Rattus norvegicus [2]) is on record?
Answer: 14%

Question: `O.O=C(NC[C@@H]1C[C@@H]2C=C[C@@H]1C2)NS(=O)(=O)N1CCC(CCNC(=O)c2cccc3cccnc23)CC1` (relative stereo) was tested. Which Activity (Rattus norvegicus [2]) did it give?
Answer: 34%

Question: What about the Activity (Rattus norvegicus [4]) of the same compound?
Answer: 32%

Question: `CC(=O)NCCC1CCN(S(=O)(=O)NC(=O)NC[C@@H]2C[C@@H]3C=C[C@@H]2C3)CC1` (relative stereo) was tested. Which Activity (Rattus norvegicus [2]) did it give?
Answer: 18%

Question: And the Activity (Rattus norvegicus [1])?
Answer: 25%

Question: For `Cn1cccc(C(=O)NCCC2CCN(S(=O)(=O)NC(=O)NC[C@@H]3C[C@@H]4C=C[C@@H]3C4)CC2)c1=O` (relative stereo), which Activity (Rattus norvegicus [4]) is on record?
Answer: 19%

Question: What about the Activity (Rattus norvegicus [1]) of the same compound?
Answer: 40%

Question: For `COc1ccc(Cl)cc1C(=O)NCC1CCN(S(=O)(=O)NC(=O)NC2CCCCC2)CC1.O`, which Activity (Rattus norvegicus [2]) is on record?
Answer: 20%

Question: `CC#N.O=C(NC[C@@H]1C[C@@H]2CC[C@@H]1O2)NS(=O)(=O)N1CCC(CCNC(=O)c2nc3ccccc3s2)CC1` (relative stereo) was tested. Which Activity (Rattus norvegicus [1]) did it give?
Answer: 30%

Question: `COc1ncc(Cl)cc1C(=O)NCCC1CCN(S(=O)(=O)NC(=O)NC[C@@H]2C[C@@H]3C=C[C@@H]2C3)CC1.O` (relative stereo) was tested. Which Activity (Rattus norvegicus [4]) did it give?
Answer: 20%

Question: And the Activity (Rattus norvegicus [5])?
Answer: inactive

Question: Which Activity (Rattus norvegicus [2]) does the source give for `COc1ncccc1C(=O)NCCC1CCN(S(=O)(=O)NC(=O)NCC2CCCCO2)CC1` (configuration not stated) here?
Answer: 12%

Question: `O=C(NC1CCCCC1)NS(=O)(=O)N1CCC(CCNC(=O)c2ccc3ccccc3n2)CC1` was tested. Which Activity (Rattus norvegicus [2]) did it give?
Answer: 11%

Question: `O=C(NC[C@@H]1C[C@@H]2CC[C@@H]1O2)NS(=O)(=O)N1CCC(CCNC(=O)C2Oc3ccccc3O2)CC1` (relative stereo) was tested. Which Activity (Rattus norvegicus [2]) did it give?
Answer: 15%

Question: What about the Activity (Rattus norvegicus [1]) of the same compound?
Answer: 38%

Question: For `COc1ccc(Cl)cc1C(=O)NCCC1CCN(S(=O)(=O)NC(=O)NC23CC4CC(CC(C4)C2)C3)CC1`, which Activity (Rattus norvegicus [2]) is on record?
Answer: 29%

Question: What does the source list for `O=C(NC[C@@H]1C[C@@H]2C=C[C@@H]1C2)NS(=O)(=O)N1CCC(CCNC(=O)c2cccc3c2OCCO3)CC1`?
Answer: Activity (Rattus norvegicus [2]): 11%; Activity (Rattus norvegicus [1]): 40%

Question: Which Activity (Rattus norvegicus [2]) does the source give for `O=C(NC1CCCCC1)NS(=O)(=O)N1CCC(CCNC(=O)C(F)(F)F)CC1` here?
Answer: 13%

Question: How did the Activity (Rattus norvegicus [1]) turn out when `O=C(NC1CCCCC1)NS(=O)(=O)N1CCC(CCNC(=O)c2nsc3ccccc23)CC1` was run?
Answer: 17%
